From ChEMBL document CHEMBL4715819, “Bicyclic Helical Peptides as Dual Inhibitors Selective for Bcl2A1 and Mcl-1 Proteins” (J Med Chem, 2018)
Calls of active or inactive are those of the source. The calls are words filed in the database; no cut-off is given here. Positions of bridges follow the written chain, without caps; N, C: chain ends. Non-standard residues stand in square brackets, D forms with d. Residues, ends and D or L forms follow the SMILES beside them. ξ: configuration not given here. *: point of attachment. S5 = C=CCCC[C@](C)(N)C(=O)O; Acryloyl = C=CC(=O)*; Propionyl = CCC(=O)*; ξDap = NCC(N)C(=O)O

Tests used:
[1] = target: T1, Bcl-2-related protein A1 (Homo sapiens) (UniProt Q16548); test: Covalent binding affinity to human Bcl2A1 assessed as Kinact/Ki ratio by FBid based FP assay
T1 sequence (whole entry): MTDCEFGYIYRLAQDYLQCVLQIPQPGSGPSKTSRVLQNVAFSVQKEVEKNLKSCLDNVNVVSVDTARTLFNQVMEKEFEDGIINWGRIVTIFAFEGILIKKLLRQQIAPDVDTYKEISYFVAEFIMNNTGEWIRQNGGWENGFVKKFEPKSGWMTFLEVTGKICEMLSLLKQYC

[2] = target: T1, Bcl-2-related protein A1 (Homo sapiens); test: Covalent binding affinity to Bcl2A1 in human U937 cells at 0.1 to 50 uM incubated for 24 hrs by Western blot analysis; conditions: U-937, dose 0.1-50 µM
Bcl-2-related protein A1 [3] = target: T2, Bcl-2-related protein A1 (Homo sapiens, UniProt Q16548); test: Covalent binding affinity to human Bcl2A1 by FBid based FP assay
T2 sequence (Q16548 whole entry): T1 sequence (whole entry)

Bcl-2-related protein A1 [4] = target: T2, Bcl-2-related protein A1; test: (§1) Binding affinity to human Bcl2A1 incubated for 2 hrs by FBid based competitive FP assay
[5] = target: T3, Induced myeloid leukemia cell differentiation protein Mcl-1 (Homo sapiens, UniProt Q07820); test: Binding affinity to human Mcl1 incubated for 2 hrs by FBid based competitive FP assay
T3 sequence (Q07820 whole entry): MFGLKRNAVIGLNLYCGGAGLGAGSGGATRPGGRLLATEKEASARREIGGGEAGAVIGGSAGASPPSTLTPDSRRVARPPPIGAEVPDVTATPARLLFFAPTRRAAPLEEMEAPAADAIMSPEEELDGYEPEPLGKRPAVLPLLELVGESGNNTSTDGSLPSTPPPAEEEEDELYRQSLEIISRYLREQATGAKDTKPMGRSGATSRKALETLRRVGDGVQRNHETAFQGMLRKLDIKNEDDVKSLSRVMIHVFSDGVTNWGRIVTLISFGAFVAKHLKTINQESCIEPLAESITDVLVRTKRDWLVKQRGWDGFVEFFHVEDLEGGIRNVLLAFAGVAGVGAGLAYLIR

[6] = target: T1, Bcl-2-related protein A1 (Homo sapiens); test: Covalent binding affinity to human Bcl2A1 assessed as inactivation constant by FBid based FP assay
SK-MEL-28 [7] = test: Cytotoxicity in human SK-MEL-28 cells assessed as reduction in cell viability incubated for 48 hrs by MTT assay; assay type: functional, cell-based; conditions: for IC50: SK-MEL-28, 48 h
Procedure, shortened: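 SK-MEL-28 cells grown in DMEM with 10% FBS and penicillin/streptomycin. Peptide applied over a concentration series for 48 h. Viability read by MTT, and IC50 taken from the dose–response.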

[8] = target: Apoptosis regulator Bcl-2 (Homo sapiens) (UniProt P10415); test: Binding affinity to human Bcl2 incubated for 2 hrs by FBid based competitive FP assay
Apoptosis regulator Bcl-2 (Homo sapiens), sequence (P10415 whole entry): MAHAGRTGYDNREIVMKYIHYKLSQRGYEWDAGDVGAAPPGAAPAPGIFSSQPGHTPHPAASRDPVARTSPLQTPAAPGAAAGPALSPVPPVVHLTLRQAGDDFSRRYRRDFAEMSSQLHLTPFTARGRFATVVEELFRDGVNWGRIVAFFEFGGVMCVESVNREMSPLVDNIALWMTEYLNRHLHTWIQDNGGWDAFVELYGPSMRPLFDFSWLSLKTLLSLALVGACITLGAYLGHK

[9] = target: T4, Bcl-2-like protein 2 (Homo sapiens) (UniProt Q92843); test: Binding affinity to human Bcl-w incubated for 2 hrs by FBid based competitive FP assay
T4 sequence (whole entry): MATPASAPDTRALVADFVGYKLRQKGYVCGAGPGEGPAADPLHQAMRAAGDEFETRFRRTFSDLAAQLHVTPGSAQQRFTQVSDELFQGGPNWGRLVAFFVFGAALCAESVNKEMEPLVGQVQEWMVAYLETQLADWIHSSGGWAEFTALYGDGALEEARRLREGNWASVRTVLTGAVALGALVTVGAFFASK

[10] = target: Bcl-2-like protein 1 (Homo sapiens) (UniProt Q07817); test: Binding affinity to human Bcl-xL incubated for 2 hrs by FBid based competitive FP assay
Bcl-2-like protein 1 (Homo sapiens), sequence (Q07817 whole entry): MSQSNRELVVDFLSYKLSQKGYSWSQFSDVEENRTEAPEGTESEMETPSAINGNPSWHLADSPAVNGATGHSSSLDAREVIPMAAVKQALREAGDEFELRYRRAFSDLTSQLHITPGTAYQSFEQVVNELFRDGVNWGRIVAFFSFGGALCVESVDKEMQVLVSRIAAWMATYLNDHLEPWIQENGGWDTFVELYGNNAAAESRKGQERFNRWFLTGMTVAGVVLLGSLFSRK

[11] = target: T1, Bcl-2-related protein A1 (Homo sapiens); test: Covalent binding affinity to human Bcl2A1 incubated for 2 hrs by SDS-PAGE electrophoresis
[12] = target: T1, Bcl-2-related protein A1 (Homo sapiens); test: Covalent binding affinity to human Bcl2A1 incubated for 2 hrs by in presence of trypsin by MS/MS analysis
Procedure, shortened: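 A1 at 1 μM incubated with peptide at 10 μM, 2 h, in pH 7.2 buffer. Intact conjugate mass checked by MS. The conjugate gel band was trypsin-digested and the Cys55-bearing A1 fragment with bound peptide identified by mass spectrometry.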

[13] = target: T3, Induced myeloid leukemia cell differentiation protein Mcl-1; test: Binding affinity to human Mcl1 by FBid based FP assay
SK-MEL-28 [14] = test: Synergistic cytotoxicity in human SK-MEL-28 cells assessed as reduction in cell viability at 1.25 to 30 uM incubated for 48 hrs in presence of etoposide by MTT assay; assay type: functional, cell-based; conditions: dose 1.25-30 µM
[15] = target: T1, Bcl-2-related protein A1 (Homo sapiens); test: as §1
[16] = target: Induced myeloid leukemia cell differentiation protein Mcl-1/Bcl-2-like protein 11 (Homo sapiens) (UniProt Q07820+O43521); test: Inhibition of Mcl1-Bim interaction in human SK-MEL-28 cells at 30 uM incubated for 24 hrs by immunoprecipitation assay; assay type: cell-based
Induced myeloid leukemia cell differentiation protein Mcl-1/Bcl-2-like protein 11 (Homo sapiens), sequence (O43521 whole entry, looked up): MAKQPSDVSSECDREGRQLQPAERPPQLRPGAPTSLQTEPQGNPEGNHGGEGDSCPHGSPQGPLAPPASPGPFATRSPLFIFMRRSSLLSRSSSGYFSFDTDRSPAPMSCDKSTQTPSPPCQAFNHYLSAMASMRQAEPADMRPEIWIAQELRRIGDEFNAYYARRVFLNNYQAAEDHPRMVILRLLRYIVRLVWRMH
Induced myeloid leukemia cell differentiation protein Mcl-1/Bcl-2-like protein 11 (Homo sapiens), sequence (Q07820 whole entry, looked up): as the sequence (Q07820 whole entry) above

SK-MEL-28 [17] = test: Toxicity in human SK-MEL-28 cells at 50 uM incubated for 30 mins by LDH release assay; assay type: cell-based; conditions: sk-mel-28, 0.5 h
[18] = target: Bcl-2-like protein 11/Bcl-2-related protein A1 (Homo sapiens) (UniProt O43521+Q16548); test: Inhibition of Bcl2A1-Bim interaction in human SK-MEL-28 cells at 30 uM incubated for 24 hrs by immunoprecipitation assay; assay type: cell-based
Bcl-2-like protein 11/Bcl-2-related protein A1 (Homo sapiens), sequence (O43521 whole entry, looked up, one chain of several): as the sequence (O43521 whole entry, looked up) above

Row | Ratio [1] [mM⁻¹ s⁻¹] | Activity [2] | Ki (Bcl-2-related protein A1 [3]) [µM] | IC50 (Bcl-2-related protein A1 [4]) [µM] | IC50 [5] [µM] | Kinact [6] [s⁻¹] | Activity [8] | Activity [9] | Activity [10] | Structure (SMILES) | also measured
1 | 30 | Active | 0.0816 | 0.0135 | 0.0345 | 0.00239 | – | – | – | C=CC(=O)NCC(NC(=O)[C@@H](NC(C)=O)[C@@H](C)CC)C(=O)N[C@H](C(=O)N[C@@H](C)C(=O)N[C@@H](CCC(N)=O)C(=O)N[C@@H](CCC(=O)O)C(=O)N[C@@H](CC(C)C)C(=O)N[C@@H](CCCNC(=N)N)C(=O)N[C@@]1(C)CCC/C=C/CCC[C@@](C)(C(=O)N[C@@H](Cc2ccccc2)C(=O)N[C@@H](CC(N)=O)C(=O)N[C@@H](C)C(=O)N[C@@H](Cc2ccc(O)cc2)C(=O)N[C@@H](Cc2ccc(O)cc2)C(=O)N[C@@H](C)C(=O)N[C@@H](CCCNC(=N)N)C(=O)N[C@@H](CCCNC(=N)N)C(N)=O)NC(=O)[C@H](CC(=O)O)NC(=O)CNC(=O)[C@H]([C@@H](C)CC)NC1=O)[C@@H](C)CC (stereo partly drawn) | –
2 | – | – | – | – | – | – | – | – | – | CC[C@H](C)[C@H](NC(C)=O)C(=O)N[C@@H](Cc1c[nH]c2ccccc12)C(=O)N[C@H](C(=O)N[C@@H](C)C(=O)N[C@@H](CCC(N)=O)C(=O)N[C@@H](CCC(=O)O)C(=O)N[C@@H](CC(C)C)C(=O)N[C@@H](CCCNC(=N)N)C(=O)N[C@@]1(C)CCC/C=C/CCC[C@@](C)(C(=O)N[C@@H](Cc2ccccc2)C(=O)N[C@@H](CC(N)=O)C(=O)N[C@@H](C)C(=O)N[C@@H](Cc2ccc(O)cc2)C(=O)N[C@@H](Cc2ccc(O)cc2)C(=O)N[C@@H](C)C(=O)N[C@@H](CCCNC(=N)N)C(=O)N[C@@H](CCCNC(=N)N)C(N)=O)NC(=O)[C@H](CC(=O)O)NC(=O)CNC(=O)[C@H]([C@@H](C)CC)NC1=O)[C@@H](C)CC | IC50 (SK-MEL-28 [7]): 15.7 µM
3 | 9 | Active | 0.175 | 0.0546 | 0.162 | 0.00159 | inactive | inactive | inactive | C=CC(=O)NCC(NC(=O)[C@@H](NC(C)=O)[C@@H](C)CC)C(=O)N[C@H](C(=O)N[C@@H](C)C(=O)N[C@@H](CCC(N)=O)C(=O)N[C@@H](CCC(=O)O)C(=O)N[C@@H](CC(C)C)C(=O)N[C@@H](CCCNC(=N)N)C(=O)N[C@@]1(C)CCC/C=C/CCC[C@@](C)(C(=O)N[C@@H](Cc2ccccc2)C(N)=O)NC(=O)[C@H](CC(=O)O)NC(=O)CNC(=O)[C@H]([C@@H](C)CC)NC1=O)[C@@H](C)CC (stereo partly drawn) (Ac-I[ξDap](Acryloyl)IAQELR[S5]IGD[S5]F-NH2; staple (E) 9-13) | –
4 | 118 | Active | 0.0305 | 0.0065 | 0.048 | 0.00349 | inactive | inactive | inactive | C=CC(=O)NCC1NC(=O)[C@@H](NC(C)=O)CCCCNC(=O)C[C@@H](C(=O)N[C@@H](CCC(=O)O)C(=O)N[C@@H](CC(C)C)C(=O)N[C@@H](CCCNC(=N)N)C(=O)N[C@H]2CCCCNC(=O)C[C@@H](C(=O)N[C@@H](Cc3ccccc3)C(N)=O)NC(=O)[C@H](CC(=O)O)NC(=O)CNC(=O)[C@H]([C@@H](C)CC)NC2=O)NC(=O)[C@H](C)NC(=O)[C@H]([C@@H](C)CC)NC1=O (stereo partly drawn) (Ac-K[ξDap](Acryloyl)IADELRKIGDDF-NH2; lactam 1-5, 9-13) | –
5 | 54 | Active | 0.0467 | 0.0204 | 0.108 | 0.00231 | inactive | inactive | inactive | C=CC(=O)NCC1NC(=O)[C@@H](NC(C)=O)CCCCNC(=O)C[C@@H](C(=O)N[C@@H](CCC(=O)O)C(=O)N[C@@H](CC(C)C)C(=O)N[C@@H](CCCNC(=N)N)C(=O)N[C@@]2(C)CCC/C=C/CCC[C@@](C)(C(=O)N[C@@H](Cc3ccccc3)C(N)=O)NC(=O)[C@H](CC(=O)O)NC(=O)CNC(=O)[C@H]([C@@H](C)CC)NC2=O)NC(=O)[C@H](C)NC(=O)[C@H]([C@@H](C)CC)NC1=O (stereo partly drawn) (Ac-K[ξDap](Acryloyl)IADELR[S5]IGD[S5]F-NH2; lactam 1-5; staple (E) 9-13) | –
6 | 399 | Active | 0.01 | 0.0066 | 0.0292 | 0.00367 | inactive | inactive | inactive | C=CC(=O)NCC1NC(=O)[C@@](C)(NC(C)=O)CCC/C=C/CCC[C@@](C)(C(=O)N[C@@H](CCC(=O)O)C(=O)N[C@@H](CC(C)C)C(=O)N[C@@H](CCCNC(=N)N)C(=O)N[C@H]2CCCCNC(=O)C[C@@H](C(=O)N[C@@H](Cc3ccccc3)C(N)=O)NC(=O)[C@H](CC(=O)O)NC(=O)CNC(=O)[C@H]([C@@H](C)CC)NC2=O)NC(=O)[C@H](C)NC(=O)[C@H]([C@@H](C)CC)NC1=O (stereo partly drawn) (Ac-[S5][ξDap](Acryloyl)IA[S5]ELRKIGDDF-NH2; staple (E) 1-5; lactam 9-13) | Activity [11]: Active; Activity [12]: Active
7 | 16.2 | Active | 0.133 | 0.0134 | 0.0516 | 0.00224 | inactive | inactive | inactive | C=CC(=O)NCC1NC(=O)[C@@](C)(NC(C)=O)CCC/C=C/CCC[C@@](C)(C(=O)N[C@@H](CCC(=O)O)C(=O)N[C@@H](CC(C)C)C(=O)N[C@@H](CCCNC(=N)N)C(=O)N[C@@]2(C)CCC/C=C/CCC[C@@](C)(C(=O)N[C@@H](Cc3ccccc3)C(N)=O)NC(=O)[C@H](CC(=O)O)NC(=O)CNC(=O)[C@H]([C@@H](C)CC)NC2=O)NC(=O)[C@H](C)NC(=O)[C@H]([C@@H](C)CC)NC1=O (stereo partly drawn) (Ac-[S5][ξDap](Acryloyl)IA[S5]ELR[S5]IGD[S5]F-NH2; staple (E) 1-5, 9-13) | –
8 | – | – | – | – | – | – | – | – | – | C=CC(=O)NCC1NC(=O)[C@@](C)(NC(C)=O)CCC/C=C/CCC[C@@](C)(C(=O)N[C@@H](CC(C)C)C(=O)N[C@@H](CC(C)C)C(=O)N[C@@H](CCCNC(=N)N)C(=O)N[C@H]2CCCCNC(=O)C[C@@H](C(=O)N[C@@H](Cc3ccccc3)C(N)=O)NC(=O)[C@H](CC(=O)O)NC(=O)CNC(=O)[C@H]([C@@H](C)CC)NC2=O)NC(=O)[C@H](C)NC(=O)[C@H]([C@@H](C)CC)NC1=O (stereo partly drawn) (Ac-[S5][ξDap](Acryloyl)IA[S5]LLRKIGDDF-NH2; staple (E) 1-5; lactam 9-13) | Activity [6]: Active
9 | – | inactive | – | – | – | – | – | – | – | CCC(=O)NCC1NC(=O)[C@@](C)(NC(C)=O)CCC/C=C/CCC[C@@](C)(C(=O)N[C@@H](CCC(=O)O)C(=O)N[C@@H](CC(C)C)C(=O)N[C@@H](CCCNC(=N)N)C(=O)N[C@H]2CCCCNC(=O)C[C@@H](C(=O)N[C@@H](Cc3ccccc3)C(N)=O)NC(=O)[C@H](CC(=O)O)NC(=O)CNC(=O)[C@H]([C@@H](C)CC)NC2=O)NC(=O)[C@H](C)NC(=O)[C@H]([C@@H](C)CC)NC1=O (stereo partly drawn) (Ac-[S5][ξDap](Propionyl)IA[S5]ELRKIGDDF-NH2; staple (E) 1-5; lactam 9-13) | Activity [11]: inactive; Activity [13]: Active
10 | – | – | – | – | – | – | – | inactive | inactive | CCC(=O)NCC1NC(=O)[C@@](C)(NC(C)=O)CCC/C=C/CCC[C@@](C)(C(=O)N[C@@H](CC(C)C)C(=O)N[C@@H](CC(C)C)C(=O)N[C@@H](CCCNC(=N)N)C(=O)N[C@H]2CCCCNC(=O)C[C@@H](C(=O)N[C@@H](Cc3ccccc3)C(N)=O)NC(=O)[C@H](CC(=O)O)NC(=O)CNC(=O)[C@H]([C@@H](C)CC)NC2=O)NC(=O)[C@H](C)NC(=O)[C@H]([C@@H](C)CC)NC1=O (stereo partly drawn) (Ac-[S5][ξDap](Propionyl)IA[S5]LLRKIGDDF-NH2; staple (E) 1-5; lactam 9-13) | Activity (SK-MEL-28 [14]): Active; Activity (SK-MEL-28 [7]): Dose-dependent effect; IC50 (SK-MEL-28 [7]): 8.8 µM; Activity [15]: Active; inhibition [16]: Active; Activity [5]: Active; Activity (SK-MEL-28 [17]): Non-Toxic; inhibition [18]: Active
